# “And” between values parts separate entries of the source, which are not always exact repeats. Identical values can stand only once. Like-named read-outs stand apart in the source and are kept apart here.
# How the values were obtained:
# F344 BigBlue rats [1] = conditions: Male; animal 1 – 4; previously reported; ref Lehmann et al. 2007; Maddox et al. 2008; cited from earlier work
# liver mRNA = test: Gene expression analysis of female liver RNA; format: in vivo, F344 BigBlue rats; conditions: for number of unique genes significantly changed: p < 0.0001 and fold change > 5 versus corn oil control, pooled RNA
# LacI gene [2] = test: LacI gene sequencing, type of mutations; format: in vivo, F344 BigBlue rats; conditions: female liver; for Deletions, distinct mutations / Insertions, distinct mutations / Transitions, distinct mutations / Transversions, distinct mutations: number; for frameshift mutations (deletions and insertions), % of all mutations: solvent controls 18%
# [3] = ref Li et al. 1997; cited from earlier work
# LacI gene [4] = test: BigBlue lacI mutant and mutation frequency analysis, female liver; format: in vivo, F344 BigBlue rats; conditions: for Mutants per 10^6 plaques (mutant frequency): 4 weekly i.p. injections, sacrifice PND75; for Mutation Frequency (MF) ± SE (corrected) / Number of Mutations (corrected): after sequencing; for Number of Mutations (corrected): duplicates and non-mutants excluded
# Summary of the method: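 Female F344 BigBlue rats (lacI transgene), 4/group, got i.p. test compound, positive control or corn oil (5 ml/kg) weekly on PND 37, 44, 51, 58 and were killed on PND75. Genomic DNA from 50 mg central liver was lambda-packaged, infected into E. coli and plated in X-gal top agar overnight. Blue plaques were counted, with >100,000 pfu/animal. Mutant frequency = blue plaques/pfu, per 10^6 ± SE.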
# F344 BigBlue rats [5] = test: Histological analysis of spleen, lung and liver; format: in vivo; conditions: animal 1 – 4
# Summary of the method: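 In both genders, frozen tissue sampled at PND75 sacrifice (4 weekly i.p. doses, 4 rats/group) was cut into four-micron sections. Sections were stained with hematoxylin/eosin and examined by light microscopy for histological anomalies in each animal.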
# [6] = Body weight gain during the study period; format: in vivo, F344 BigBlue rats; conditions: for reduction of weight gain during the treatment period: versus control; for effect on weight gain compared to control: either gender
# LacI = conditions: ref Lehmann et al. 2007, cited from earlier work; for frameshift mutations, % of mutations: male livers, control 19%
# F344 BigBlue rats [7] = test: Organ weights normalized to body weight; format: in vivo; conditions: for impact on liver, lung and spleen weights: versus corn oil controls
# Summary of the method: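 Rats of both genders, 4/group, were given 4 weekly i.p. doses in corn oil and killed on PND75 by CO2 then cervical dislocation. Liver and other organs were excised and weighed, and weights were expressed as g per 100 g body weight. ANOVA used treatment, gender and their interaction.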
# [8] = ref Espandiari et al. 2004; cited from earlier work
# Sprague Dawley rat = conditions: female Sprague Dawley rats; ref http://ntp.niehs.nih.gov/; cited from earlier work
# [9] = versus corn oil control, up-regulated
smiles,measurement,setting,value
"Cc1ccc2cc3c(ccc4ccccc43)c3c2c1CC3 [3-MC, 3-Methylcholanthrene, reference compound]","Organ Pathology, LIVER",F344 BigBlue rats [1],"centrilobular necrosis, in some cases severe, was the dominat finding"
same,"Organ Pathology, LUNG",F344 BigBlue rats [1],1: No abnormality 2 + 3: Focal perivascular lymphocytes. 4: Focal perivascular lymphocytes with increased intra-alveolar macrophages.
same,number of unique genes significantly changed,liver mRNA,Seventyfive
same,calca (calcitonin/calcitonin-related polypeptide a) expression,liver mRNA; versus corn oil control,up regulated
same,csda (cold shock domain protein A) expression,liver mRNA; versus corn oil control,up regulated
same,trib3 (tribbles homolog 3) expression,liver mRNA; versus corn oil control,up regulated
same,CYP1A2 gene expression increase,"liver mRNA; versus corn oil control, up",58 fold
same,UGT1A2 gene expression increase,"liver mRNA; versus corn oil control, up",13 fold
same,akr7a3 (aldo-keto reductases 7a3) expression change,"liver mRNA; versus corn oil control, up",16 fold
same,bcl10 (B-cell CLL/lymphoma 10) expression change,"liver mRNA; versus corn oil control, up",16.3 fold
same,ephx1 (epoxide hydrolase 1) expression change,"liver mRNA; versus corn oil control, up",9.9 fold
same,gdnf (glial cell derived neurotrophic factor) expression change,"liver mRNA; versus corn oil control, up",6.0 fold
same,glrx1 (glutaredoxin 1) expression change,"liver mRNA; versus corn oil control, up",10.2 fold
same,hmox1 (heme oxygenase 1) expression change,"liver mRNA; versus corn oil control, up",16.3 fold
same,mgst2 (microsomal glutathione S-transferase 2) expression change,"liver mRNA; versus corn oil control, up",7.9 fold
same,ptgs1 (prostaglandin-endoperoxide synthase 1) expression change,"liver mRNA; versus corn oil control, up",27.8 fold
same,smarcb1 expression change,"liver mRNA; versus corn oil control, up",8.5 fold
same,"Deletions, % of total",LacI gene [2],18%
same,"Insertions, % of total",LacI gene [2],14%
same,Total Mutations,LacI gene [2],28
same,"Transitions, % of total",LacI gene [2],32%
same,"Transversions, % of total",LacI gene [2],36%
same,"frameshift mutations (deletions and insertions) observed, number",LacI gene [2]; expected 5 from solvent control proportions,9
same,"Deletions, distinct mutations",LacI gene [2],5
same,"Insertions, distinct mutations",LacI gene [2],4
same,"Transitions, distinct mutations",LacI gene [2],9
same,"Transversions, distinct mutations",LacI gene [2],10
same,"frameshift mutations (deletions and insertions), % of all mutations",LacI gene [2],32%
same,persistence in the liver,[3],2 weeks
same,significance of the increase in mutation frequency compared to control,LacI gene [4],failed marginally to reach statistical significance
same,Mutants per 10^6 plaques (mutant frequency),LacI gene [4],48.4 per 10^6 plaques
same,Mutation Frequency (MF) ± SE (corrected),LacI gene [4],43.5 per 10^6 pfu and 43.5 ± 14.8 per 10^6 pfu
same,Number of Mutations (corrected),LacI gene [4],28
same,"Organ Pathology, LIVER",F344 BigBlue rats [5]; Female,"only scattered foci of necrosis, prominent Kupffer cells and focal perilobular lymphocytes in two of the four animals"
same,"Organ Pathology, LUNG",F344 BigBlue rats [5]; Female,1: Bronchopneumonia with what looks like early ARDS. Pulmonary edema 2: Bronchopneumonia with what looks like early ARDS more so than #1. Pulmonary edema. 3: Focal acute inflammation with increased intra-alveolar macrophages 4: No abnormality.
same,"Organ Pathology, SPLEEN",F344 BigBlue rats [5]; Female,No abnormality
same,"Organ Pathology, SPLEEN",F344 BigBlue rats [5]; Male,No abnormality
same,Weight Gain (average ± StDev),"[6]; Female, control 80.7 ± 7.42",61.8 ± 7.78 ^# gram
same,Weight Gain (average ± StDev),"[6]; Male, control 159.7 ± 7.63",90.4 ± 25.6 gram
same,reduction of weight gain during the treatment period,[6]; females,23%
same,reduction of weight gain during the treatment period,[6]; males,43%
same,"frameshift mutations, % of mutations",LacI,27%
same,increase in mutation frequency,"LacI; male rodents, liver",about 5 fold
same,increase in liver mass compared to corn oil controls,F344 BigBlue rats [7]; female rats,over 30%
same,increase in lung mass compared to corn oil controls,F344 BigBlue rats [7]; female rats,over 30%
same,increase in spleen mass compared to corn oil controls,F344 BigBlue rats [7]; female rats,over 30%
same,liver weight relative to body weight compared to corn oil treated rats,F344 BigBlue rats [7]; female rats,nearly doubled in weight per grams of body weight
same,relative lung weight,F344 BigBlue rats [7]; female rats,more than doubling of the relative lung weight
same,"spleen, thymus and adrenal gland weights relative to controls",F344 BigBlue rats [7]; females,increased spleen weights and decreased the thymus and adrenal gland weights
Oc1ccc(-c2ccc(Cl)cc2)cc1 [4′-OH-PCB3],"Organ Pathology, LIVER",F344 BigBlue rats [1],"all four male 4′-OH-PCB3 livers showed dilated sinosoids and 1: dilated sinusoids, rare acidophil body. No obvious inflammation. 2, 3, and 4: dilated sinusoids,. Focal lymphocyte cluster with rare acidophil body. Minimal portal tract inflammation."
same,"Organ Pathology, LUNG",F344 BigBlue rats [1],1 + 2: No abnormality. 3 + 4: Minimal perivascular lymphocytes.
same,number of unique genes significantly changed,liver mRNA,157
same,cul1 (cullin 1) expression change,"liver mRNA; versus corn oil control, down",36.3 fold
same,ei24 (etoposide induced 2.4 mRNA) expression change,"liver mRNA; versus corn oil control, down",28.1 fold
same,cyp2b2 expression change,"liver mRNA; versus corn oil control, down-regulated",~19 fold
same,aqp2 (aquaporin 2) expression change,"liver mRNA; versus corn oil control, up",6.6 fold
same,bnip3l (BCL2/adenovirus E1B interacting protein 3-like) expression change,"liver mRNA; versus corn oil control, up",5.8 fold
same,kdr (kinase insert domain protein receptor) expression change,"liver mRNA; versus corn oil control, up",6.4 fold
same,sh3glb1 (SH3-domain GRB2-like endophilin B1) expression change,"liver mRNA; versus corn oil control, up",6.3 fold
same,stat1 (signal transducer and activator of transcription 1) expression change,"liver mRNA; versus corn oil control, up",10.6 fold
same,syvn1 (synovial apoptosis inhibitor 1) expression change,"liver mRNA; versus corn oil control, up",26.7 fold
same,Cyp2j4 expression change,liver mRNA; [9],8.8 fold
same,sult1b1 (sulfotransforase 1b1) expression change,liver mRNA; [9],~7 fold
same,"Deletions, % of total",LacI gene [2],12%
same,"Insertions, % of total",LacI gene [2],24%
same,"Transitions, % of total",LacI gene [2],35%
same,"Transversions, % of total",LacI gene [2],29%
same,"Deletions, distinct mutations",LacI gene [2],2
same,"Insertions, distinct mutations",LacI gene [2],4
same,"Transitions, distinct mutations",LacI gene [2],6
same,"Transversions, distinct mutations",LacI gene [2],5
same,"frameshift mutations (deletions and insertions), % of all mutations",LacI gene [2],36%
same,significance of the increase in mutation frequency compared to control,LacI gene [4],neither PCB3 (p=0.429) nor 4′-OH-PCB3 (p=0.581) increased the mutation frequency significantly
same,Mutants per 10^6 plaques (mutant frequency),LacI gene [4],27.3 per 10^6 plaques
same,Mutation Frequency (MF) ± SE (corrected),LacI gene [4],27.2 ± 6.6 per 10^6 pfu
same,Number of Mutations (corrected),LacI gene [4],19
same,"Organ Pathology, LIVER",F344 BigBlue rats [5]; Female,"rare acidophilic bodies, but 3 of 4 animals had patchy hepatocellular necrosis and chronic inflammation and 1: Rare acidophilic bodies with patchy hepatocellular necrosis and chronic inflammation. 2 + 3: Rare acidophilic bodies with patchy hepatocellular necrosis and chronic inflammation. 4: Scattered acidophilic bodies with dilated sinusoids."
same,"Organ Pathology, LUNG",F344 BigBlue rats [5]; Female,1: Minimal acute inflammation 2: Almost normal with focal perivascular lymphocytes. 3: No abnormality. 4: Patchy bronchopneumonia with early ARDS. Perivascular lymphocytes increased
same,"Organ Pathology, SPLEEN",F344 BigBlue rats [5]; Female,1 – 4: Reduced mantle
same,"Organ Pathology, SPLEEN",F344 BigBlue rats [5]; Male,1: No abnormality 2 + 3: Reduced mantle with focally increased neutrophils. 4: Reduced mantle with focally increased neutrophils with red pulp congestion.
same,Weight Gain (average ± StDev),"[6]; Female, control 80.7 ± 7.42",85.3 ± 4.13 gram
same,Weight Gain (average ± StDev),"[6]; Male, control 159.7 ± 7.63",129.6 ± 17.50 gram
same,effect on weight gain compared to control,[6],Neither PCB3 nor 4′-OH-PCB3 had a significant effect on weight gain in either gender
same,"frameshift mutations, % of mutations",LacI,22%
same,"impact on liver, lung and spleen weights",F344 BigBlue rats [7],no statistically significant impact
same,result in the modified Solt-Farber Initiation Protocol,[8],positive
"Clc1ccc(-c2cc(Cl)c(Cl)c(Cl)c2)cc1Cl [PCB 126, 3,3′,4,4′,5-pentachlorobiphenyl]",carcinogenicity in chronic carcinogenicity studies,Sprague Dawley rat,clear evidence
"Clc1ccc(-c2ccccc2)cc1 [PCB3, 4-chlorobiphenyl]",number of unique genes significantly changed,liver mRNA,86
same,CYP mRNA in the liver,liver mRNA; versus corn oil control,No CYP mRNA increase
same,Jun expression change,"liver mRNA; versus corn oil control, up",55.9 fold
same,avpr1a (arginine vasopressin receptor 1A) expression change,"liver mRNA; versus corn oil control, up",7.3 fold
same,cfdp1 (craniofacial development protein 1) expression change,"liver mRNA; versus corn oil control, up",6.2 fold
same,cps1 (carbamoyl-phosphate synthetase 1) expression change,"liver mRNA; versus corn oil control, up",6.7 fold
same,hmox1 (heme oxygenase 1) expression change,"liver mRNA; versus corn oil control, up",5.8 fold
same,kdr (kinase insert domain protein receptor) expression change,"liver mRNA; versus corn oil control, up",5.5 fold
same,lrrc59 (leucine rich repeat containing 59) expression change,"liver mRNA; versus corn oil control, up",33.1 fold
same,mbd2 (Methyl-CpG-binding protein) expression change,"liver mRNA; versus corn oil control, up",6.9 fold
same,mrpl23 (mitochondrial ribosomal protein L23) expression change,"liver mRNA; versus corn oil control, up",223.3 fold
same,sult1b1 (sulfotransforase 1b1) expression change,liver mRNA; [9],~7 fold
same,"Deletions, % of total",LacI gene [2],7%
same,"Insertions, % of total",LacI gene [2],20%
same,Total Mutations,LacI gene [2],15
same,"Transitions, % of total",LacI gene [2],53%
same,"Transversions, % of total",LacI gene [2],20%
same,"Deletions, distinct mutations",LacI gene [2],1
same,"Insertions, distinct mutations",LacI gene [2],3
same,"Transitions, distinct mutations",LacI gene [2],8
same,"Transversions, distinct mutations",LacI gene [2],3
same,significance of the increase in mutation frequency compared to control,LacI gene [4],neither PCB3 (p=0.429) nor 4′-OH-PCB3 (p=0.581) increased the mutation frequency significantly
same,Mutants per 10^6 plaques (mutant frequency),LacI gene [4],30.3 per 10^6 plaques
same,Mutation Frequency (MF) ± SE (corrected),LacI gene [4],30.3 ± 17.9 per 10^6 pfu
same,Number of Mutations (corrected),LacI gene [4],15
same,"Organ Pathology, LIVER",F344 BigBlue rats [5]; Female,all female PCB3 livers had acidophilic bodies and two animals also showed patchy hepatocellular necrosis and 1 + 2: Scattered acidophilic bodies 3: Centrilobular acidophilic bodies and patchy hepatocellular necrosis. 4: Centrilobular acidophilic bodies and patchy hepatocellular necrosis.
same,"Organ Pathology, LUNG",F344 BigBlue rats [5]; Female,1: Focal acute inflammation 2: Minimal acute inflammation with areas of atelectasis 3: Minimal acute inflammation 4: Patchy bronchopneumonia with early ARDS. Perivascular lymphocytes increased.
same,"Organ Pathology, SPLEEN",F344 BigBlue rats [5]; Female,No abnormality
same,"Organ Pathology, SPLEEN",F344 BigBlue rats [5]; Male,No abnormality
same,Weight Gain (average ± StDev),"[6]; Female, control 80.7 ± 7.42",79.6 ± 4.51 gram
same,Weight Gain (average ± StDev),"[6]; Male, control 159.7 ± 7.63",146.1 ± 7.99 gram
same,effect on weight gain compared to control,[6],Neither PCB3 nor 4′-OH-PCB3 had a significant effect on weight gain in either gender
same,"impact on liver, lung and spleen weights",F344 BigBlue rats [7],no statistically significant impact
"Clc1ccc(-c2cc(Cl)c(Cl)cc2Cl)cc1Cl [PCB 118, 2,3′,4,4′,5-pentachloro-biphenyl]",carcinogenicity in chronic carcinogenicity studies,Sprague Dawley rat,clear evidence
